Source: PubChem
Sampled rows, rich in hits. Any-hit rate of the full collection: about 0.77%.
hIAP act – human IAP activation | activation factor at 10 µM | 330,000 compounds, 0.16% hits | purified human IAP, CDP-Star luminescence, 30 min; stronger effect = higher value; 1 = vehicle-only enzyme, 0 = enzyme-free background | AID 2524 | P09923;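 active = activation factor of the enzyme at least 2-fold when tested at 20 µM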
Target sequence (P09923 whole entry, looked up): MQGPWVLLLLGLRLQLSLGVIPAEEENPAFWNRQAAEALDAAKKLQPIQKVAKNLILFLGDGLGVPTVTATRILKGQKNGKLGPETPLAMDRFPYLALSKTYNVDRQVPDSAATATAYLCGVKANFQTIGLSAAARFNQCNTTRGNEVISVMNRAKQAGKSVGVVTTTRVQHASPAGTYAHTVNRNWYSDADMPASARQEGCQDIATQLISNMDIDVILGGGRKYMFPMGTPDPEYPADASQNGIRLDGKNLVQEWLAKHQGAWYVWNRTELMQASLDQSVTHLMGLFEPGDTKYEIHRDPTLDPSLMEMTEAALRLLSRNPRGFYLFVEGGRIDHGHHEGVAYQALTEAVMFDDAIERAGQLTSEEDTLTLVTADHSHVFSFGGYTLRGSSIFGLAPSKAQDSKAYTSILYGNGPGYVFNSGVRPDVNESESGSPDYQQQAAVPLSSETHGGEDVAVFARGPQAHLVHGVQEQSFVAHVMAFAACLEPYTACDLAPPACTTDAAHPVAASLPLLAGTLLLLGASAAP
mIAP inh – mouse IAP inhibition. purified mouse IAP, CDP-Star luminescence, 30 min. inhibition, % at 10 µM. 330,000 compounds, 0.2% hits. AID 2806;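 active = inhibition of at least 40% at 10 µM in the primary screen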;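 also: plate controls were DMSO with enzyme for no effect and no enzyme wells for full effect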
hIAP block – blocks human intestinal alkaline phosphatase. P09923. purified IAP, CDP-Star luminescence, 30 min. inhibition, % at 10 µM. 330,000 compounds, 0.12% hits;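 active = inhibition reaching a set limit with compound at 10 µM in the primary screen, cut at about 35% in these data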;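 also: plate controls were DMSO wells with enzyme for no effect and no-enzyme buffer wells for full effect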
bIAP inhibitor – intestinal alkaline phosphatase (bovine) inhibition; purified bovine IAP, CDP-star luminescence, 30 min; inhibition, % at 20 µM; 190,000 tested, under 10 active;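 active = over 50% inhibition of intestinal alkaline phosphatase at 20 µM in the single-dose screen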
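System: purified bovine intestinal alkaline phosphatase (IAP) enzyme; Input: IAP diluted 1/65,000,000 in the well; Measured by: CDP-star luminescence signal; Compound dosing: 20 µM single dose; Incubation: 30 min reaction at room temperature.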
bIAP activator – intestinal alkaline phosphatase (bovine) activation | AID 1016 | purified bovine IAP, CDP-star luminescence, 30 min; stronger effect = higher value; fold of DMSO-control signal, blank-subtracted | 200,000 compounds, 0.17% hits | activation factor at 20 µM;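 active = activation factor of 2 or more at 20 µM, a signal rise over negative controls twice the positive control's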
mIAP activ – mouse IAP activation; muIAP, CDP-Star luminescence, 30 min; stronger effect = higher value; 1 = vehicle-only enzyme signal, 0 = enzyme-free wells; activation factor at 10 µM; 330,000 compounds, 0.24% hits;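 active = activation factor of at least 2 at 20 µM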
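Assay system: mouse IAP enzyme; Reagent: CDP-Star chemiluminescent phosphatase substrate; Compound: DMSO-dissolved test compounds; Incubation: 30 min, room temperature; Technique: luminescence from enzymatic CDP-Star hydrolysis; Controls: DMSO-only wells and no-enzyme negative control.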
hIAP act confirm – human IAP activation confirmation | shares compounds with hIAP act | purified IAP, CDP-Star luminescence, 30 min; stronger effect = lower value | activation (%Activity, negative = activation), % at 8.3 µM | 880 compounds, 10% hits | AID 434926;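 active = at least twofold enzyme activation in any of six single-dose repeats, which the averaged readout prints as negative percent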
The depositor's hits bear a star.

O=C(Nc1ccc(C(=O)N2CCCCC2)cc1)c1ccc([N+](=O)[O-])cc1 was read as hIAP act 1.08, mIAP inh -10.1, hIAP block -7.6 and mIAP activ 1.1.
For O=c1[nH]c2cc(Cl)c([N+](=O)[O-])nc2[nH]1 the results were hIAP act 0.867, mIAP inh 53.5*, hIAP block 13.3, bIAP inhibitor 37.5, bIAP activator 0.6 and mIAP activ 0.465.
`COc1ccccc1/C=C1\S/C(=N/NC(=O)c2cccc(Br)c2)NC1=O` gave hIAP act 2.45*, mIAP inh -0.7, hIAP block -145.1, bIAP inhibitor -5.2, bIAP activator 1.1, mIAP activ 1.01 and hIAP act confirm 1.5.
CC(Cc1ccc(Cl)cc1)N1CCC(n2nccc2NC(=O)C2CCCC2)CC1 (stereo not drawn) was read as hIAP act 2.28*, mIAP inh -83.4, hIAP block -128.2, mIAP activ 1.83 and hIAP act confirm -2.5.
`O=C(CNC(=S)N(CCCN1CCOCC1)Cc1cccs1)NCc1ccc(Cl)cc1` gave hIAP act 2.86*, mIAP inh -8.1, hIAP block -186.3, mIAP activ 1.08 and hIAP act confirm -51.1.
For Nc1cc(Nc2ccccc2)ccn1 the results were hIAP act 0.621, mIAP inh 4.1, hIAP block 37.9*, mIAP activ 0.959 and hIAP act confirm 7.9.
`CCN(CC)c1ccc2cc(-c3nc4ccccc4[nH]3)c(=O)oc2c1` gave hIAP act 0.851, mIAP inh -39.9, hIAP block 14.9, bIAP inhibitor -68.2, bIAP activator 1.7 and mIAP activ 1.4.
For COc1ccc(CN2CCC(n3nccc3NC(=O)CCc3ccccc3)CC2)c(C)c1C the results were hIAP act 2.31*, mIAP inh -105.3, hIAP block -131.3, mIAP activ 2.05* and hIAP act confirm 8.0.
For Cc1ccc(NC(=O)CCS(=O)(=O)c2cc3c(cc2Cl)NC(=O)CO3)cc1 the results were hIAP act 0.628, mIAP inh 3.4, hIAP block 37.2*, mIAP activ 0.966 and hIAP act confirm -41.6.
For COC(=O)/C(C#N)=C/c1c(Oc2cc(C)cc(C)c2)nc2ccccn2c1=O the results were hIAP act 2.03*, mIAP inh 11.9, hIAP block -102.6, mIAP activ 0.881 and hIAP act confirm 0.6.
For Cc1ccc(-n2ncc3c(NCc4ccco4)ncnc32)c(C)c1 the results were hIAP act 1.19, mIAP inh -9.3, hIAP block -19.3, bIAP inhibitor 11.4, bIAP activator 0.9 and mIAP activ 1.09.
For COc1cc(/C=C/C(=O)O)ccc1O the results were hIAP act 0.97, mIAP inh 1.7, hIAP block 3.0 and mIAP activ 0.983.
COc1ccc2nc3cc(Cl)ccc3c(Nc3cc(CN4CCCC4)c(O)c(CN4CCCC4)c3)c2n1 was read as hIAP act 0.568, mIAP inh 11.6, hIAP block 43.2*, mIAP activ 0.884 and hIAP act confirm -60.1*.
`CCOc1ccccc1NC(=O)CCNS(=O)(=O)c1ccc2[nH]c(=O)oc2c1` gave hIAP act 0.945, mIAP inh 36.9, hIAP block 5.5 and mIAP activ 0.631.
CC(=O)c1cccc(NC(=S)NCc2ccccc2)c1 was read as hIAP act 1.05, mIAP inh -1.6, hIAP block -5.2 and mIAP activ 1.02.
Screening Cc1nnc(SCC(=O)NCc2cccs2)n1-c1ccccc1 returned hIAP act 2.13*, mIAP inh 10.6, hIAP block -112.8, bIAP inhibitor 8.1, bIAP activator 0.9, mIAP activ 0.894 and hIAP act confirm 14.6.
For CCc1ccc(N2CSC3=C(C#N)C(c4cccs4)CC(=O)N3C2)cc1 (stereo not drawn) the results were hIAP act 1.01, mIAP inh 31.0, hIAP block -0.6, bIAP inhibitor 25.2, bIAP activator 0.7 and mIAP activ 0.69.
Screening COc1ccccc1CNC(=O)C(Cc1ccccc1)NC(=O)c1ccccc1 (stereo not drawn) returned hIAP act 1.14, mIAP inh -27.4, hIAP block -13.5 and mIAP activ 1.27.
